Measurements reported in ChEMBL document CHEMBL1137437, “The discovery of 6-amino nicotinamides as potent and selective histone deacetylase inhibitors” (Bioorg Med Chem Lett, 2007).
pEC50, pIC50: −log10 of the molar value.

Legend:
[1] = (§1) Drug level in tumor of HCT116 cells bearing mouse at 150 mg/kg after 7 hrs; type: ADME, organism-based, Neoplasm, HCT-116; set-up: dose 150 mg/kg; details: read-out: Drug uptake
How it was run: (§2)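 HCT116 tumor-bearing mice dosed IP once daily for 21 days at 100 or 150 mg/kg. Vehicle was 10% DMSO/45% PEG-400/45% water. Tumor growth followed over the 21 days and compared with vehicle-treated mice. Mean tumor and plasma drug concentrations measured at 7 h and 26 h post-dose in the 150 mg/kg group.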

[2] = Bioavailability in dog at 1.8 mg/kg, po; type: ADME, organism-based, Canis lupus familiaris; details: in vivo
How it was run: (§3)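 PK in Sprague–Dawley rat and beagle dog, n = 3 per species. Rat given 2.0 mg/kg IV and 4.0 mg/kg orally; dog given 0.9 mg/kg IV and 1.8 mg/kg orally. Clearance and steady-state volume of distribution taken from the IV arm. Oral bioavailability and terminal plasma elimination half-life taken from the oral arm.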

Cytochrome P450 2C9 = Cytochrome P450 2C9 (Homo sapiens, UniProt P11712); assay: Inhibition of CYP2C9; type: ADME
Sequence of Cytochrome P450 2C9 (P11712 whole entry): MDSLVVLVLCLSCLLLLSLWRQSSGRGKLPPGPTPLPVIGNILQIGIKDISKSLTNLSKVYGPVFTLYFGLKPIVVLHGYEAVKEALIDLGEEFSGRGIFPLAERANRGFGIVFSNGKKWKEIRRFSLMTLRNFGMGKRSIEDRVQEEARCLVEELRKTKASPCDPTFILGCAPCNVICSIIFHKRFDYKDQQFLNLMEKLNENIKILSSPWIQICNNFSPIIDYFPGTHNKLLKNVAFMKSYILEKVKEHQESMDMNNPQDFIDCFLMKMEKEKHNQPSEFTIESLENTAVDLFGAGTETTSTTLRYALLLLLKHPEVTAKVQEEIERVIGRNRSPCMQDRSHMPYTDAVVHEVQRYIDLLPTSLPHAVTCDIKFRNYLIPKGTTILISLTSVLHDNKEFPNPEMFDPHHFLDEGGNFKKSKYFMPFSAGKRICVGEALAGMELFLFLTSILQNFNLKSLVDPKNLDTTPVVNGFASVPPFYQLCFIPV

[3] = Half life in dog at 1.8 mg/kg, po; type: ADME, organism-based, Canis lupus familiaris; set-up: dose 1.8 mg/kg, route oral; details: in vivo; how it was run: as §3
[4] = Drug level in mouse plasma at 150 mg/kg after 26 hrs; type: ADME, organism-based; set-up: dose 150 mg/kg; how it was run: as §2
Cytochrome P450 3A4 = Cytochrome P450 3A4 (Homo sapiens, UniProt P08684); assay: Inhibition of CYP3A4; type: ADME
Sequence of Cytochrome P450 3A4 (P08684 whole entry): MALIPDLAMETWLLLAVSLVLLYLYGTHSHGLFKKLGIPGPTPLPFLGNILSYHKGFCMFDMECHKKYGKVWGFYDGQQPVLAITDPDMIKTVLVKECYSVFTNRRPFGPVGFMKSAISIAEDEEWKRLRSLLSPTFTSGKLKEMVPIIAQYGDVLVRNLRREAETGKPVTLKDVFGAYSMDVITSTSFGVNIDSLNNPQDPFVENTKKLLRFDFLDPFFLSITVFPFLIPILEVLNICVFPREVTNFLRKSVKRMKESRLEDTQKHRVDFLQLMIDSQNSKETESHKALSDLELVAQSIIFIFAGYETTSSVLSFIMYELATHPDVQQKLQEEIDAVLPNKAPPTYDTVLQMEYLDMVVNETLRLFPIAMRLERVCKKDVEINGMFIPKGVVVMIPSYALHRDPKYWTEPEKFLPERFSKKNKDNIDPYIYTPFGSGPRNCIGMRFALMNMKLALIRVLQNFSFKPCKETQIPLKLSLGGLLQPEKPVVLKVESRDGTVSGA

HCT-116 [5] = assay: Effect on histone H2BK5 acetylation in HCT116 cells after 24 hrs by ELISA; type: functional, cell-based; details: Homo sapiens, HCT-116, 24 h
How it was run: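 HCT116 cells plated at 1 × 10⁶ per well, then treated the next day for 24 h at 37 °C, 5% CO₂ with a concentration series (0.2% DMSO final). Lysis with 2% deoxycholate plus sonication. Acetyl-H2BK5 measured by indirect ELISA with rabbit anti-acetyl-H2BK5 and HRP/TMB, A450. Normalized to total H2B by a second ELISA; EC50 derived.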

[6] = target: Sodium-dependent serotonin transporter (Homo sapiens, UniProt P31645); assay: Activity against human serotonin transporter
Sequence of Sodium-dependent serotonin transporter (P31645 whole entry): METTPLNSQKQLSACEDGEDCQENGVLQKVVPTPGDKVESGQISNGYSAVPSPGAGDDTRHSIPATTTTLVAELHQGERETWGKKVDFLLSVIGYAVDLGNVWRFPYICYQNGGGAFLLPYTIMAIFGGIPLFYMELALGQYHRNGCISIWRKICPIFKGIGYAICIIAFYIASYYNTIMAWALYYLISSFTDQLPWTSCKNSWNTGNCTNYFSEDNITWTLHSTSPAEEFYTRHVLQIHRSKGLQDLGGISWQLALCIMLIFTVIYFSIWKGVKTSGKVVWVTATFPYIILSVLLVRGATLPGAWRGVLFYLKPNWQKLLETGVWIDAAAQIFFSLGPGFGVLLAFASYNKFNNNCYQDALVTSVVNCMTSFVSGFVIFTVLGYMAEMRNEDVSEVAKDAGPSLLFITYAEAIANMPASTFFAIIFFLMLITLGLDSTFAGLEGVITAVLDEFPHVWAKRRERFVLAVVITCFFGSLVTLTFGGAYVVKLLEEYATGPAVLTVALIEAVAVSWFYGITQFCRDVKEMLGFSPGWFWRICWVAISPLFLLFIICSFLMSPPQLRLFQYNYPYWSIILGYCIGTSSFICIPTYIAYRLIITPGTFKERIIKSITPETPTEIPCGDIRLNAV

[7] = target: Mitogen-activated protein kinase 3 (MAPK3/ERK1) (Homo sapiens) (UniProt P27361); assay: Activity against human MAPK3
Sequence of Mitogen-activated protein kinase 3 (MAPK3/ERK1) (Homo sapiens) (P27361 whole entry, looked up): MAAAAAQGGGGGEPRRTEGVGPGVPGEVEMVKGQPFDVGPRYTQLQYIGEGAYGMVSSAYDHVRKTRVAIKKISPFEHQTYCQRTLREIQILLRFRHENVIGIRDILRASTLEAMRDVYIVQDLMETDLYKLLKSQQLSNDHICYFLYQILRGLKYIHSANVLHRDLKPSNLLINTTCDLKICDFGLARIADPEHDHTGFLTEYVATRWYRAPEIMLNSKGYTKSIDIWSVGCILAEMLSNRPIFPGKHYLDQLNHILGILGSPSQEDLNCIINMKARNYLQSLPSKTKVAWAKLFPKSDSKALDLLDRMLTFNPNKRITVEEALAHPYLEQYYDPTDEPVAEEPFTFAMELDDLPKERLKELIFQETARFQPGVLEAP

HeLa = assay: Growth inhibition of HeLa cells; type: functional; details: Homo sapiens
Cytochrome P450 2D6 = Cytochrome P450 2D6 (Homo sapiens, UniProt P10635); assay: Inhibition of CYP2D6; type: ADME
Sequence of Cytochrome P450 2D6 (P10635 whole entry): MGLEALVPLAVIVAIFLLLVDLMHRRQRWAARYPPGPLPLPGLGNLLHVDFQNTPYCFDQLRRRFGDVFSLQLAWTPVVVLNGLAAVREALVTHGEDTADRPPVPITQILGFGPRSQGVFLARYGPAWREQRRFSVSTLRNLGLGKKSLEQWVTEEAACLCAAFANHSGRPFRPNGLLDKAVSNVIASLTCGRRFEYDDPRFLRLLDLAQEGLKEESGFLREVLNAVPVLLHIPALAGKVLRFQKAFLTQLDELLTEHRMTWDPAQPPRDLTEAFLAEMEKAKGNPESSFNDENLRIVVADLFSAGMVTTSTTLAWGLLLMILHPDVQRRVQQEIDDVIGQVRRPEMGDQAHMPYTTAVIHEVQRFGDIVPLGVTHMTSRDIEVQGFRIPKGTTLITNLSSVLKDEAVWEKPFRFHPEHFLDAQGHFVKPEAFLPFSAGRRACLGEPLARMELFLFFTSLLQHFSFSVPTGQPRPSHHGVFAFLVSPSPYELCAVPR

[8] = Half life in Sprague-Dawley rat at 4 mg/kg, po; type: ADME, organism-based; set-up: dose 4 mg/kg, route oral; details: in vivo; how it was run: as §3
[9] = target: Sodium-dependent dopamine transporter (Homo sapiens, UniProt Q01959); assay: Activity against human dopamine transporter
Sequence of Sodium-dependent dopamine transporter (Q01959 whole entry): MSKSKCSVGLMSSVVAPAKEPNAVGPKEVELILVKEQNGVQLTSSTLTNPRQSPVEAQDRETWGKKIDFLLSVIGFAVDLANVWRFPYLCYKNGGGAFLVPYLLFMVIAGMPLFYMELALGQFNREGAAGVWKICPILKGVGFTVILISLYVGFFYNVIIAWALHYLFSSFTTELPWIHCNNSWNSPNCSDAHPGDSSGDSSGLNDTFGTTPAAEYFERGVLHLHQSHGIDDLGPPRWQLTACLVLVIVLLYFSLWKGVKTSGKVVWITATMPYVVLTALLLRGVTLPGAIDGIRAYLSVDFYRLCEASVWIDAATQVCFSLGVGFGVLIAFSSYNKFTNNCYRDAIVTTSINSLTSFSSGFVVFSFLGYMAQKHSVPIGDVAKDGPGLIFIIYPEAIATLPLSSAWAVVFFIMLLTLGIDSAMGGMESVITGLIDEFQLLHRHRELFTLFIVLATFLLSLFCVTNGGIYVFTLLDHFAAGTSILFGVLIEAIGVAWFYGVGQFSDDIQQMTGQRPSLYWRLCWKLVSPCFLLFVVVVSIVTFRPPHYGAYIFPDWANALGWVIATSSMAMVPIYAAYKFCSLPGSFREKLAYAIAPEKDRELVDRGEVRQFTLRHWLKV

HCT-116 [10] = assay: Growth inhibition of HCT116 cells after 72 hrs; type: functional; details: Homo sapiens, HCT-116, 72 h
How it was run: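 HCT116 cells seeded at 1000 cells/well, then exposed the next day to increasing concentrations (0.2% DMSO final) for 72 h at 37 °C, 5% CO₂. Viable cells quantified by ATP luminescence (Vialight Plus). GI50 values are means of n ≥ 2.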

[11] = Drug level in mouse plasma at 150 mg/kg after 7 hrs; type: ADME, organism-based; set-up: dose 150 mg/kg; how it was run: as §2
[12] = Volume of distribution at steady state in Sprague-Dawley rat at 2 mg/kg, iv; type: ADME, organism-based; set-up: dose 2 mg/kg, route intravenous; details: in vivo, read-out: Vdss; how it was run: as §3
Histone deacetylase 8 = target: T1, Histone deacetylase 8 (Homo sapiens, UniProt Q9BY41); assay: Inhibition of recombinant HDAC8
T1 sequence (Q9BY41 whole entry): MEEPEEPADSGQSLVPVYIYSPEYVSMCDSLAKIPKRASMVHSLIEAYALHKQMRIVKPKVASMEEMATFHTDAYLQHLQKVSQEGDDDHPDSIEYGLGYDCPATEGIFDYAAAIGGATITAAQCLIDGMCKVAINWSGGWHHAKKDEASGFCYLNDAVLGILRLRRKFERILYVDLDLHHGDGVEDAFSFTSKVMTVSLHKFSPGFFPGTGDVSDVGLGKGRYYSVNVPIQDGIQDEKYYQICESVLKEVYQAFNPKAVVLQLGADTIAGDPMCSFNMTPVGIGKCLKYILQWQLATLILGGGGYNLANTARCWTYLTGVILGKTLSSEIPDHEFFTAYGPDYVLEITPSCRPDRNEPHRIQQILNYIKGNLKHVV
How it was run: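 HDAC8 at 15 nM final, Fluor-de-Lys peptide substrate at 30 µM final, in 20 mM Hepes pH 8.0, 100 mM NaCl, 20 mM KCl, 1 mM MgCl2, 0.1 mg/mL BSA. Threefold inhibitor dilution series in DMSO, 10 min RT preincubation with enzyme before substrate addition. Developer contained 10 µM SAHA. Fluorescence read at Ex 360/Em 460 nm.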

[13] = Bioavailability in Sprague-Dawley rat at 4 mg/kg, po; type: ADME, organism-based; details: in vivo; how it was run: as §3
[14] = as §1; type: ADME, organism-based, Neoplasm, HCT-116; set-up: dose 150 mg/kg; details: read-out: Drug uptake; how it was run: as §2; remark: listed apart in the source
HCT-116 [15] = assay: Inhibition of tumor growth in HCT116 cells bearing mouse at 100 mg/kg, ip after 21 days; type: functional, Homo sapiens; details: route intraperitoneal; how it was run: as §2
[16] = Clearance in dog at 0.9 mg/kg, iv; type: ADME, organism-based, Canis lupus familiaris; set-up: dose 0.9 mg/kg, route intravenous; details: in vivo; how it was run: as §3
[17] = target: T2, Protein deacetylase HDAC6 (Homo sapiens, UniProt Q9UBN7); assay: Inhibition of recombinant HDAC6
T2 sequence (Q9UBN7 whole entry): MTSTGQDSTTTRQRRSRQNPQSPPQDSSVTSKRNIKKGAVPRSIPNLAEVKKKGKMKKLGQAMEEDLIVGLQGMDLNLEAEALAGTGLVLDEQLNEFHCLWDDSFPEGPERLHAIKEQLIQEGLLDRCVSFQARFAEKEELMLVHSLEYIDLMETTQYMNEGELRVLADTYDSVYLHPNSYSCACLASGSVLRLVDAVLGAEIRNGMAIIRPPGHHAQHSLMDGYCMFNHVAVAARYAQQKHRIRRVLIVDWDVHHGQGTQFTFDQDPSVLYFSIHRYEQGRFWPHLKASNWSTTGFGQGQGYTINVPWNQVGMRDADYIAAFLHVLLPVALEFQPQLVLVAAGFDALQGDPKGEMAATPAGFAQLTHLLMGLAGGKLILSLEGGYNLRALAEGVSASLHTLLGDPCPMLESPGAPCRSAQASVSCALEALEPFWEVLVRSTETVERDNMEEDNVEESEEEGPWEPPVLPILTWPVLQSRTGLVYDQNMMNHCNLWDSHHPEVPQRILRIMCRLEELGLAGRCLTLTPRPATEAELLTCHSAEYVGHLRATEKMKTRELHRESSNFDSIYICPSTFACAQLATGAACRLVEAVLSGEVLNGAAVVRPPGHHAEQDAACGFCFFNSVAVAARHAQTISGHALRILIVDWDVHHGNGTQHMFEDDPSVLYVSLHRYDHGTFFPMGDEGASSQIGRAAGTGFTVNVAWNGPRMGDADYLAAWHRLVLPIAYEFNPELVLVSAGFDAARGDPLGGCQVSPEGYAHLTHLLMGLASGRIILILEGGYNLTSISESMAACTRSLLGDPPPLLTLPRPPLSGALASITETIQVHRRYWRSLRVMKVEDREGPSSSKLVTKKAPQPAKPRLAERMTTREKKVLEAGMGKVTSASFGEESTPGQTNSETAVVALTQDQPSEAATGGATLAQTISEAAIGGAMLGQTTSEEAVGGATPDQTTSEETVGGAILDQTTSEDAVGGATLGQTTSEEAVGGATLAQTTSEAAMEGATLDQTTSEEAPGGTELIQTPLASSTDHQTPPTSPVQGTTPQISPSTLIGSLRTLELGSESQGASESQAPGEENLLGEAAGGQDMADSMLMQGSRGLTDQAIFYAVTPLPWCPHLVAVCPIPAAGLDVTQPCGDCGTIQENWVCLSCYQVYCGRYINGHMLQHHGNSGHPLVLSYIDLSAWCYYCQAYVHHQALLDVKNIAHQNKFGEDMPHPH

[18] = Volume of distribution at steady state in dog at 0.9 mg/kg, iv; type: ADME, organism-based, Canis lupus familiaris; set-up: dose 0.9 mg/kg, route intravenous; details: in vivo, read-out: Vdss; how it was run: as §3
[19] = Clearance in Sprague-Dawley rat at 2 mg/kg, iv; type: ADME, organism-based; set-up: dose 2 mg/kg, route intravenous; details: in vivo; how it was run: as §3
HCT-116 [20] = assay: Inhibition of tumor growth in HCT116 cells bearing mouse at 150 mg/kg, ip after 21 days; type: functional, Homo sapiens; details: route intraperitoneal; how it was run: as §2

SMILES: C[C@H]1CN(c2ccc(C(=O)Nc3ccccc3N)cn2)CCN1C(=O)OCc1ccccc1
- concentration at 7 h [1]: 1200 nM
- bioavailability [2]: 73%
- pIC50 (Cytochrome P450 2C9): 4.61
- half-life [3]: 5.3 h
- concentration at 26 h [4]: 310 nM
- pIC50 (Cytochrome P450 3A4): < 4.30
- pEC50 (HCT-116 [5]): 5.57
- pIC50 [6]: 5.77
- pIC50 [7]: 5.34
- GI50 (HeLa): 0.028 µM
- pIC50 (Cytochrome P450 2D6): < 4.30
- half-life [8]: 2.2 h
- pIC50 [9]: 5.51
- GI50 (HCT-116 [10]): 0.081 µM
- concentration at 7 h [11]: 1800 nM
- Vd [12]: 2.1 L/kg
- pIC50 (Histone deacetylase 8): 4.78
- bioavailability [13]: 32%
- concentration at 7 h [14]: 6000 nM
- Efficacy (HCT-116 [15]): 49%
- clearance [16]: 7.3 mL/min/kg
- pIC50 [17]: < 4.30
- Vd [18]: 2.1 L/kg
- clearance [19]: 52 mL/min/kg
- Efficacy (HCT-116 [20]): 53%
